The values that follow come from ChEMBL document CHEMBL4145661, “H2O2/Peroxynitrite-Activated Hydroxamic Acid HDAC Inhibitor Prodrugs Show Antileukemic Activities against AML Cells” (ACS Med Chem Lett, 2018).

Each structure is given as a SMILES string. Calls of active or inactive are those of the source. No cut-off for these calls is given here. A value given as a limit tells only on which side of the number the result lay.

Usually inhibition stands for the relative decrease from the control value, in per cent. As a reminder, the IC50 is the concentration at which inhibition is half-maximal.

Series [1] has as its system U-937. The series can be described thus: Cytotoxicity against human U937 cells assessed as reduction in cell viability at 0.25 to 2.5 uM after 72 hrs by MTT assay. Type of series: functional, cell-based.
The subject of a further series is PBMC. As to the kind of experiment: Cytotoxicity against human PBMC assessed as reduction in cell viability after 72 hrs by MTT assay. Type of series: functional, cell-based. The procedure, abridged:
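Peripheral blood mononuclear cells from two healthy donors, viability measured by MTT assay.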

The test system of series [2] is MV4-11. The series can be described thus: Cytotoxicity against human MV4-11 cells assessed as reduction in cell viability at 0.05 to 0.5 uM cotreated with up to 500 nM of 4-CPA measured after 72 hrs by MTT assay. Type of series: functional, cell-based. In general terms: Formazan colour is commonly taken as a measure of viable cells.
For series [3], the target named is T1, Histone deacetylase (Homo sapiens) (UniProt Q13547+O15379+Q9UBN7+Q92769+Q9UQL6+Q8WUI4+Q9BY41+Q96DB2+P56524+Q9UKV0+Q969S8). The note with it: at 1 µM.
The test system of series [4] is MV4-11. The series can be described thus: Cytotoxicity against human MV4-11 cells assessed as reduction in cell viability at 0.25 to 1 uM cotreated with 4-CPA measured after 72 hrs by MTT assay. Type of series: functional, cell-based.
Series [5] deals with T1, Histone deacetylase (Homo sapiens). The series can be described thus: Inhibition of HDAC in human MV4-11 cells assessed as increase in acetylation of alpha-tubulin after 6 hrs by Western blot analysis. Type of series: cell-based. Put shortly: (§1)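 Western blot of MV4-11 cells after 6 h exposure at the indicated concentrations, probing acetyl-histone H4 and acetyl-α-tubulin. Densitometry normalized to GAPDH, fold change relative to SAHA treatment. Blot representative of three experiments.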
(In general: A western blot detects proteins with antibodies after separation by electrophoresis.)

In series [6] the test system is MV4-11. The series can be described thus: Cytotoxicity against human MV4-11 cells assessed as reduction in cell viability after 72 hrs by MTT assay. The settings on record: MV4-11, 72 h.
For series [7], the target named is T1, Histone deacetylase (Homo sapiens). The series can be described thus: Inhibition of HDAC in human PBMC assessed as increase in acetylation of histone H4 at 5 to 10 uM after 6 hrs by Western blot analysis. Type of series: cell-based. Put shortly: (§2)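 Peripheral blood mononuclear cells from one healthy donor, treated at 5 and 10 μM and compared against vehicle control. Acetyl-histone H4 and acetyl-α-tubulin assessed by Western blot.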

Series [8] has the same target. As to the kind of experiment: Inhibition of HDAC in human U937 cells assessed as increase in acetylation of alpha-tubulin after 6 hrs by Western blot analysis. Type of series: cell-based.
Series [9] concerns MV4-11. As to the kind of experiment: Cytotoxicity against human MV4-11 cells assessed as reduction in cell viability at 2.5 uM pretreated with BSO for 2 hrs followed by compound addition measured after 72 hrs by MTT assay. Type of series: functional, cell-based.
Series [10] deals with T1, Histone deacetylase (Homo sapiens). As to the kind of experiment: Inhibition of HDAC in human U937 cells assessed as increase in acetylation of histone H4 after 6 hrs by Western blot analysis. Type of series: cell-based.
Series [11] has the same target. The series can be described thus: Inhibition of HDAC in human MV4-11 cells assessed as increase in acetylation of histone H4 after 6 hrs by Western blot analysis. Type of series: cell-based. The procedure, abridged: as §1
Series [12] concerns MV4-11. As to the kind of experiment: Cytotoxicity against human MV4-11 cells assessed as reduction in cell viability at 2.5 uM pretreated with catalase for 2 hrs followed by compound addition measured after 72 hrs by MTT assay. Type of series: functional, cell-based.
Series [13] is described as follows: Chemical stability of the compound in PBS at 100 uM at pH 7.4 after 72 hrs at 37 degC in presence of GSH by HPLC method. Type of series: physicochemical. The settings on record: buffer, pH 7.4, 72 h.
Series [14] deals with MV4-11. As to the kind of experiment: Cytotoxicity against human MV4-11 cells assessed as reduction in cell viability at 2.5 uM pretreated with GSH for 2 hrs followed by compound addition measured after 72 hrs by MTT assay. Type of series: functional, cell-based.
Series [15] deals with MV4-11. As to the kind of experiment: Potentiation of cytarabine-induced cytotoxicity against human MV4-11 cells assessed as increase in cleaved PARP level at 2.5 uM after 24 hrs by Western blot analysis. Type of series: functional, cell-based. The procedure, abridged:
(§3)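 MV4-11 cells exposed 24 h to prodrug (2.5 or 0.5 μM) and/or cytarabine (0.5 μM). Cleaved caspase-3 and cleaved PARP-1 detected by Western blot.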

The subject of series [16] is U-937. The series can be described thus: Cytotoxicity against human U937 cells assessed as reduction in cell viability after 72 hrs by MTT assay. The note with it: U-937, 72 h.
Series [17] deals with T1, Histone deacetylase (Homo sapiens). The series can be described thus: Inhibition of HDAC in human PBMC assessed as increase in acetylation of alpha-tubulin at 5 to 10 uM after 6 hrs by Western blot analysis. Type of series: cell-based. The procedure, abridged: as §2
The subject of series [18] is MV4-11. As to the kind of experiment: Cytotoxicity against human MV4-11 cells assessed as reduction in cell viability at 2.5 uM pretreated with GSHEE for 2 hrs followed by compound addition measured after 72 hrs by MTT assay. Type of series: functional, cell-based.
Series [19] relates to MV4-11. As to the kind of experiment: Potentiation of cytarabine-induced cytotoxicity against human MV4-11 cells assessed as reduction in cell viability at 2.5 uM after 72 hrs by MTT assay. Type of series: functional, cell-based. The procedure, abridged: (§4)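 MV4-11 cells given prodrug (2.5 or 0.5 μM) with cytarabine for 72 h. Viability by MTT; mean ± SD, n = 6.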
Series [20] concerns MV4-11. As to the kind of experiment: Potentiation of cytarabine-induced cytotoxicity against human MV4-11 cells assessed as increase in cleaved caspase 3 level at 2.5 uM after 24 hrs by Western blot analysis. Type of series: functional, cell-based. Put shortly: as §3
For series [21], the system named is MV4-11. The series can be described thus: Cytotoxicity against human MV4-11 cells assessed as reduction in cell viability at 2.5 uM pretreated with SOD for 2 hrs followed by compound addition measured after 72 hrs by MTT assay. Type of series: functional, cell-based.
For series [22], the system named is MV4-11. As to the kind of experiment: Cytotoxicity against human MV4-11 cells assessed as reduction in cell viability at 2.5 uM pretreated with LPS for 2 hrs followed by compound addition measured after 72 hrs by MTT assay. Type of series: functional, cell-based.
Series [23] has as its system MV4-11. The series can be described thus: Potentiation of cytarabine-induced cytotoxicity against human MV4-11 cells assessed as increase in cleaved PARP level at 0.5 uM after 24 hrs by Western blot analysis. Type of series: functional, cell-based. The procedure, abridged: as §3
Series [24] concerns MV4-11. The series can be described thus: Potentiation of cytarabine-induced cytotoxicity against human MV4-11 cells assessed as reduction in cell viability at 0.5 uM after 72 hrs by MTT assay. Type of series: functional, cell-based. Put shortly: as §4
Series [25] concerns MV4-11. As to the kind of experiment: Potentiation of cytarabine-induced cytotoxicity against human MV4-11 cells assessed as increase in cleaved caspase 3 level at 0.5 uM after 24 hrs by Western blot analysis. Type of series: functional, cell-based. Put shortly: as §3
The subject of series [26] is MV4-11. As to the kind of experiment: Cytotoxicity against human MV4-11 cells assessed as reduction in cell viability up to 10 uM after 72 hrs by MTT assay. Type of series: functional, cell-based.

Regarding `COC(=O)CCCCCCOc1c(OC)cc(/C=C/C(=O)N2CCC=CC2=O)cc1OC`, the result in the series on U-937 [1] was inactive.
In the case of `O=C(CCCCCCC(=O)Nc1ccccc1)NO`, in the series with PBMC, the outcome was Active. For the same compound, in the series on MV4-11 [2], the outcome was inactive.
For the compound `COc1cc(/C=C/C(=O)N2CCC=CC2=O)cc(OC)c1OCCCCCCC(=O)NO`, in series [3], the inhibition was 32%. For the same compound, the result with MV4-11 [4] was Active.
For `O=C(CCCCCCC(=O)Nc1ccccc1)NOCc1ccc(B(O)O)cc1`, the inhibition result in series [5], in series [8], in series [10] and in [11] was “Dose-dependent effect” throughout. Besides, the IC50 in the series on PBMC is greater than 10 µM; in the series on MV4-11 [6] it was 3.07 µM; in the series with U-937 [16], 6.13 µM. Moreover, the inhibition entry in series [7] and in [17] was “inactive” each time. The result with MV4-11 [9], in the series with MV4-11 [15], in the series on MV4-11 [19], in the series on MV4-11 [20], in the series on MV4-11 [21] and with MV4-11 [22] was Active. The outcome with MV4-11 [12], in the series with MV4-11 [14] and in the series on MV4-11 [18] was inactive. For the same compound, the Stability result in [13] is “Stable”.
With `COc1cc(/C=C/C(=O)N2CCC=CC2=O)cc(OC)c1OCCCCCCC(=O)NOCc1ccc(B(O)O)cc1`, the result in the series on MV4-11 [23], in the series with MV4-11 [24] and in the series on MV4-11 [25] was Active. The inhibition entry in [5], in [8], in [10] and in series [11] was “Dose-dependent effect” each time. Besides, the IC50 is 7.6 to 10 µM in the series with PBMC, 0.7 µM with MV4-11 [6] and 1.61 µM in the series with U-937 [16]. Besides, the inhibition result in [7] and in series [17] was “inactive” in each case.
Turning to `O=C(CCCCCCC(=O)Nc1ccccc1)NCCc1ccc(B(O)O)cc1`, in the series on MV4-11 [26], the outcome was inactive.
In the case of `CC(=O)Oc1ccc(CCl)cc1`, in the series on MV4-11 [6], the half-maximal inhibitory concentration (IC50) is 1.13 µM.
